Experimental data as given in ChEMBL document CHEMBL1125363, “Novel piperidine sigma receptor ligands as potential antipsychotic drugs” (J Med Chem, 1992).

How the values were obtained:
[1] = (§1) Oral potency by using Anti aggression test; format: functional
How it was run: (§2)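 Mice were held in prolonged isolation, then exposed to intruders. The aggressive response was scored after oral dosing of the test compound. Potency is the ED50 in mg/kg po.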

[2] = species: Mus musculus; experiment: Oral potency tested using apomorphine induced climbing test; format: functional
[3] = molecular target: Sigma non-opioid intracellular receptor 1 (Mus musculus, UniProt O55242); experiment: In vitro binding affinity for the mouse sigma opioid receptor
[4] = molecular target: T1, D(2) dopamine receptor (Mus musculus, UniProt P61168); experiment: In vitro binding affinity towards dopamine receptor D2
[5] = species: Rattus norvegicus; experiment: Oral potency tested using 5HTP induced head twitch test; format: functional
[6] = species: Mus musculus; experiment: Oral potency tested by using anti-mescaline test; format: functional
How it was run: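 Mice; mescaline was given to evoke hallucinogen-type behaviour, and the test compound was dosed orally to antagonise it. Potency is the ED50 in mg/kg po. Some ED50s are the average of three measurements.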

[7] = molecular target: T2, Serotonin 2 (5-HT2) receptor (Mus musculus, UniProt Q02152+P34968+P35363); experiment: In vitro binding affinity for serotonin 5-hydroxytryptamine (5-HT) 2 receptors; format: protein assay
[8] = molecular target: T1, D(2) dopamine receptor; experiment: The compound was tested in vitro for its binding affinity towards Dopamine receptor D2
[9] = molecular target: T2, Serotonin 2 (5-HT2) receptor; experiment: The compound was tested in vitro for its binding affinity towards 5-hydroxytryptamine 2 receptor; format: protein assay
[10] = species: Mus musculus; experiment: as §1; format: functional; how it was run: as §2
[11] = species: Mus musculus; experiment: Potency was tested using Anti mescaline test(Intra peritoneal); format: functional
How it was run: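 Mouse mescaline-antagonism test with the test compound given intraperitoneally. Read-out is the ED50 in mg/kg ip.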

[12] = molecular target: D(1A) dopamine receptor (Mus musculus, UniProt Q61616); experiment: The compound was tested in vitro for its binding affinity towards dopamine receptor D1
[13] = species: Rattus norvegicus; experiment: The compound was tested for blocking the rotation induced by (+)-SKF 10047 in brain-lesioned rats.; format: functional
How it was run: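 Rats with brain lesions were challenged with (+)-SKF 10047 to induce rotation. The test compound was given orally to block rotation. Reported as the ED50 in mg/kg po.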

T1 sequence (P61168 whole entry): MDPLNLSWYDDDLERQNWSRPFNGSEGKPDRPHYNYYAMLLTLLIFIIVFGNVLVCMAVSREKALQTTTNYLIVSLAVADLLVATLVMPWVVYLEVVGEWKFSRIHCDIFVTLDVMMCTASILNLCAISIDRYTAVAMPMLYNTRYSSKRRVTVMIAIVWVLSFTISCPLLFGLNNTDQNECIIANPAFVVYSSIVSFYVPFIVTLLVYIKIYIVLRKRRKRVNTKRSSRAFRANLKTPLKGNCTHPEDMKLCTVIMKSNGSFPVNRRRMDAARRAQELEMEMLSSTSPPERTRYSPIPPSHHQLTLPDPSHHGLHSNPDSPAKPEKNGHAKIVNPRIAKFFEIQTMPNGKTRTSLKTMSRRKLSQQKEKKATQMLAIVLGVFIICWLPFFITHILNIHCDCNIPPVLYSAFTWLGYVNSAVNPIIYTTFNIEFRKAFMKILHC
Chain of Sigma non-opioid intracellular receptor 1 (O55242 whole entry): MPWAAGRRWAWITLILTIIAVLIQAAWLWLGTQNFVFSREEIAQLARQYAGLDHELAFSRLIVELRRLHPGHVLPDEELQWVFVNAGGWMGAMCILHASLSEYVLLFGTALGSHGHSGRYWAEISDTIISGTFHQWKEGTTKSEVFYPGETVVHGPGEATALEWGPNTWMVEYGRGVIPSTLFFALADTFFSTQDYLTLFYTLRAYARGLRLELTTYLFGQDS
Chain of D(1A) dopamine receptor (Q61616 whole entry): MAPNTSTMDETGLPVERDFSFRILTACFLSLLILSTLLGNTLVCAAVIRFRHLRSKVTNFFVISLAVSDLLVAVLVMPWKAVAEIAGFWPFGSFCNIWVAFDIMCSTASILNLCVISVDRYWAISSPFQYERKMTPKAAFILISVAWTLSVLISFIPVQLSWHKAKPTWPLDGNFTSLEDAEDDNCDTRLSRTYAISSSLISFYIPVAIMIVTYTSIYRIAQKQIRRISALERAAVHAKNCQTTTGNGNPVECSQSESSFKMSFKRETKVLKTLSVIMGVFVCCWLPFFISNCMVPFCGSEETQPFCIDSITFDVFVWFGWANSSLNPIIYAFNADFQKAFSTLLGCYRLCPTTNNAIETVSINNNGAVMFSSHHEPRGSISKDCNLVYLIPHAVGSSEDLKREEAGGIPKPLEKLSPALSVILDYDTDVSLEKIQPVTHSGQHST

SMILES | ED50 [1] [mg/kg] | ED50 [2] [mg/kg] | Ki [3] [nM] | IC50 [4] [nM] | ED50 [5] [mg/kg] | ED50 [6] [mg/kg] | Ki [7] [nM] | IC50 [8] [nM] | Ki [9] [nM] | ED50 [10] [mg/kg] | ED50 [11] [mg/kg] | Ki [12] [nM] | ED50 [13] [mg/kg]
O.O=[N+]([O-])c1ccc(OCC2CCN(CC3CC3)CC2)cc1 | 1.4 | > 30 | 13 | > 10000 | > 10 | 0.85 | 215 | – | – | – | – | – | –
O=C(CC1CCN(Cc2ccc(F)cc2)CC1)c1ccc(F)cc1 | 4.5 | < 10 | 3 | 608 | < 10 | 4.5 | 26 | – | – | – | – | – | –
Fc1ccc(SCC2CCN(CCC3CC3)CC2)cc1 | – | – | 5 | – | – | > 10 | – | 1700 | 53 | – | – | – | –
CC(C)(C)c1ccc(OCC2CCN(CC3CC3)CC2)cc1 | – | > 30 | 14 | 3150 | – | < 30 | > 1000 | – | – | > 30 | – | – | –
O.O=C(O)/C=C\C(=O)O.c1ccc(CN2CCC(COCc3ccc(-c4ccccc4)cc3)CC2)cc1 | – | – | 20 | 1850 | – | – | 47 | – | – | – | 10 | – | –
N#Cc1ccc(C(=O)CC2CCN(CC3CC3)CC2)cc1.O=C(O)/C=C/C(=O)O | 0.44 | > 90 | 11 | > 10000 | 22.3 | 0.8 | > 10000 | – | – | – | – | > 10000 | 5.3
O.c1ccc2cc(OCC3CCN(CC4CC4)CC3)ccc2c1 | – | – | 5 | 2960 | – | – | > 100 | – | – | – | > 10 | – | –
O.c1ccc(-c2ccc(OCC3CCN(CC4CC4)CC3)cc2)cc1 | 30 | > 30 | 12 | > 10000 | > 30 | 7.5 | > 10000 | – | – | – | – | – | –
Fc1ccc(OCC2CCN(CC3CC3)CC2)cc1 | 12 | > 30 | 2 | 381 | 10 | 2.9 | 9 | – | – | – | – | – | –
O.O=C(Cc1ccc(F)cc1)C1CCN(Cc2ccncc2)CC1.O=C(O)/C=C\C(=O)O | 38 | – | 7 | > 10000 | 28 | 10 | 1705 | – | – | – | – | – | –
O=C(O)/C=C\C(=O)O.c1ccc(CCCOCC2CCN(Cc3ccccc3)CC2)cc1 | – | – | 3.2 | 839 | – | – | 260 | – | – | – | < 10 | – | –
O.O=C(CC1CCN(Cc2ccccc2)CC1)c1ccc(F)cc1.O=C(O)/C=C\C(=O)O | – | 18 | 1 | 1550 | 2.8 | 4.8 | 20 | – | – | 8.6 | – | – | –
Fc1ccc(OCC2CCN(CCC3CC3)CC2)cc1.O=C(O)/C=C/C(=O)O | 4.5 | – | 3 | 428 | < 10 | 3.1 | – | – | – | – | – | – | –
N#Cc1ccc(OCC2CCN(CC3CC3)CC2)cc1 | 2.6 | – | 10 | > 10000 | 29 | 1.7 | 2818 | – | – | – | – | – | –
Cl.Clc1ccc(OCC2CCN(CC3CC3)CC2)cc1 | 26 | > 30 | 4 | > 10000 | 27 | 4.4 | 40 | – | – | – | – | – | –
Cl.Fc1ccc(OCC2CCN(Cc3ccccc3)CC2)cc1.O | 8.2 | > 30 | 2 | 870 | – | 4 | 28 | – | – | – | – | – | –
